Among the data in ChEMBL document CHEMBL3621107, “Ring fusion strategy for synthesis and lead optimization of sulfur-substituted anthra[1,2-c][1,2,5]thiadiazole-6,11-dione derivatives as promising scaffold of antitumor agents” (Eur J Med Chem, 2015) are IC50 and growth values, retold here.

SMILES strings stand for the structures.

Assay [1] relates to DU-145. In words: Cytotoxicity against human DU145 cells after 72 hrs by MTT assay. To be noted: DU-145, 72 h. The class given is functional, cell-based. In outline: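 DU-145 cells grown in RPMI-1640 with 5% heat-inactivated fetal calf serum at 37 °C, 5% CO2. About 2×10^3 cells per well were seeded and incubated for 24 h. Compounds were dissolved in DMSO freshly and diluted into medium (vehicle 0.1% DMSO), then cells were exposed for 72 h. MTT was added for 3 h at 37 °C and absorbance read at 570 nm.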

The next assay deals with T47D. Put plainly: Cytotoxicity against human T47D cells assessed as cell growth at 10 uM after 48 hrs by SRB assay relative to control. The class given is functional. To be noted: read-out: Activity. The method, boiled down: (§1)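 NCI-60 one-dose screen run by NCI DTP: each cell line exposed to a single 10 µM dose, and percentage growth recorded against untreated growth.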

The subject of a further assay is ACHN. In words: Cytotoxicity against human ACHN cells assessed as cell growth at 10 uM after 48 hrs by SRB assay relative to control. In kind it is functional. The conditions noted are these: read-out: Activity. The method, boiled down:
(§2)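 First-stage NCI-60 screen by the NCI Developmental Therapeutics Program. Each compound was tested once at a single concentration of 10 μM against the 60-cell-line panel. Growth percentage was reported for each cell line.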

In a further assay the test system is SNB-75. In words: Cytotoxicity against human SNB75 cells assessed as cell growth at 10 uM after 48 hrs by SRB assay relative to control. The class given is functional. The conditions noted are these: SNB-75, 48 h, read-out: Activity. The method, boiled down:
as §1

Another assay concerns NCI-H522. Put plainly: Cytotoxicity against human NCI-H522 cells assessed as cell growth at 10 uM after 48 hrs by SRB assay relative to control. To be noted: NCI-H522, 48 h, read-out: Activity. In kind it is functional. The method, boiled down:
(§3)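 First-stage NCI DTP one-dose screen against the 60 human tumour cell line panel. Compounds were tested at a single 10 μM level, and results are given as growth percentage.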

The next assay relates to CAKI-1. Put plainly: Cytotoxicity against human Caki1 cells assessed as cell growth at 10 uM after 48 hrs by SRB assay relative to control. The conditions noted are these: CAKI-1, 48 h, read-out: Activity. The class given is functional. In outline:
as §2

The subject of another assay is LOX IMVI. In words: Cytotoxicity against human LOXIMVI cells assessed as cell growth at 10 uM after 48 hrs by SRB assay relative to control. In kind it is functional. To be noted: read-out: Activity. In outline: as §2
The subject of the next assay is U-251. In words: Cytotoxicity against human U251 cells assessed as cell growth at 10 uM after 48 hrs by SRB assay relative to control. The class given is functional. To be noted: U-251, 48 h, read-out: Activity. In outline:
as §1

The test system of another assay is HT-29. Put plainly: Cytotoxicity against human HT-29 cells assessed as cell growth at 10 uM after 48 hrs by SRB assay relative to control. The class given is functional. To be noted: HT-29, 48 h, read-out: Activity. The method, boiled down: as §2
Assay [2] is described as follows: Cytotoxicity against human EKVX cells assessed as cell growth at 10 uM after 48 hrs by SRB assay relative to control. The class given is functional. The conditions noted are these: read-out: Activity. The method, boiled down:
as §2

A further assay has as its system RXF 393. In words: Cytotoxicity against human RXF393 cells assessed as cell growth at 10 uM after 48 hrs by SRB assay relative to control. In kind it is functional. The conditions noted are these: RXF 393, 48 h, read-out: Activity. In outline: as §3
Another assay deals with IGROV-1. Put plainly: Cytotoxicity against human IGROV1 cells assessed as cell growth at 10 uM after 48 hrs by SRB assay relative to control. In kind it is functional. The conditions noted are these: IGROV-1, 48 h, read-out: Activity. The method, boiled down: as §2
Another assay has as its system BT-549. Put plainly: Cytotoxicity against human BT549 cells assessed as cell growth at 10 uM after 48 hrs by SRB assay relative to control. In kind it is functional. To be noted: BT-549, 48 h, read-out: Activity. The method, boiled down:
as §2

In another assay the test system is HCC 2998. In words: Cytotoxicity against human HCC2998 cells assessed as cell growth at 10 uM after 48 hrs by SRB assay relative to control. The class given is functional. To be noted: HCC 2998, 48 h, read-out: Activity. In outline: as §2
Another assay has as its system M14. Put plainly: Cytotoxicity against human M14 cells assessed as cell growth at 10 uM after 48 hrs by SRB assay relative to control. In kind it is functional. The conditions noted are these: M14, 48 h, read-out: Activity. In outline: as §2
The test system of a further assay is SK-MEL-5. Put plainly: Cytotoxicity against human SK-MEL-5 cells assessed as cell growth at 10 uM after 48 hrs by SRB assay relative to control. To be noted: SK-MEL-5, 48 h, read-out: Activity. In kind it is functional. The method, boiled down: as §3
In the next assay the test system is MDA-MB-435. In words: Cytotoxicity against human MDA-MB-435 cells assessed as cell growth at 10 uM after 48 hrs by SRB assay relative to control. The class given is functional. The conditions noted are these: MDA-MB-435, 48 h, read-out: Activity. In outline: as §3
Another assay has as its system MDA-MB-468. Put plainly: Cytotoxicity against human MDA-MB-468 cells assessed as cell growth at 10 uM after 48 hrs by SRB assay relative to control. The class given is functional. To be noted: MDA-MB-468, 48 h, read-out: Activity. The method, boiled down:
as §3

In the next assay the test system is MOLT-4. In words: Cytotoxicity against human MOLT4 cells assessed as cell growth at 10 uM after 48 hrs by SRB assay relative to control. The class given is functional. The conditions noted are these: MOLT-4, 48 h, read-out: Activity. The method, boiled down:
as §3

For assay [3], the system named is DU-145. Put plainly: Cytotoxicity against human DU145 cells assessed as cell growth at 10 uM after 48 hrs by SRB assay relative to control. The class given is functional. The conditions noted are these: DU-145, 48 h, read-out: Activity. The method, boiled down:
as §2

The next assay has as its system K562. In words: Cytotoxicity against human K562 cells assessed as cell growth at 10 uM after 48 hrs by SRB assay relative to control. The class given is functional. To be noted: K562, 48 h, read-out: Activity. The method, boiled down:
as §2

In another assay the test system is PC-3. In words: Cytotoxicity against human PC3 cells assessed as cell growth at 10 uM after 48 hrs by SRB assay relative to control. In kind it is functional. The conditions noted are these: PC-3, 48 h, read-out: Activity. The method, boiled down:
as §3

The subject of a further assay is A498. Put plainly: Cytotoxicity against human A498 cells assessed as cell growth at 10 uM after 48 hrs by SRB assay relative to control. The class given is functional. The conditions noted are these: A498, 48 h, read-out: Activity. The method, boiled down: as §2
The test system of a further assay is HOP-92. Put plainly: Cytotoxicity against human HOP92 cells assessed as cell growth at 10 uM after 48 hrs by SRB assay relative to control. The class given is functional. To be noted: HOP-92, 48 h, read-out: Activity. In outline:
as §2

In a further assay the test system is RPMI-8226. In words: Cytotoxicity against human RPMI8226 cells assessed as cell growth at 10 uM after 48 hrs by SRB assay relative to control. The class given is functional. The conditions noted are these: RPMI-8226, 48 h, read-out: Activity. The method, boiled down:
as §3

A further assay relates to SF-268. Put plainly: Cytotoxicity against human SF268 cells assessed as cell growth at 10 uM after 48 hrs by SRB assay relative to control. In kind it is functional. To be noted: SF-268, 48 h, read-out: Activity. The method, boiled down: as §3
Another assay deals with OVCAR-3. Put plainly: Cytotoxicity against human OVCAR3 cells assessed as cell growth at 10 uM after 48 hrs by SRB assay relative to control. The class given is functional. The conditions noted are these: OVCAR-3, 48 h, read-out: Activity. The method, boiled down:
as §3

The nature of assay [4]: Cytotoxicity against human Hs578T cells assessed as cell growth at 10 uM after 48 hrs by SRB assay relative to control. The conditions noted are these: Hs-578T, read-out: Activity. In kind it is functional. The method, boiled down: as §2

`O=C1c2ccccc2C(=O)c2c1cc(Sc1cccc(Cl)c1)c1nsnc21` gave an IC50 in the assay on DU-145 [1] of 1.75 µM. The growth at 10 µM was -42.3% in the assay with T47D; -92.5% in the assay with ACHN; 26.1% in the assay with SNB-75; 7.18% in the assay on NCI-H522; -3.69% with CAKI-1; -59.2% with LOX IMVI. In addition, the growth at 10 µM with U-251 is -69.5%; in the assay with HT-29, 102%; in [2], 43.6%; in the assay with RXF 393, -27.8%; in the assay with IGROV-1 it was -13.5%; with BT-549, 36.2%. Also, the growth at 10 µM in the assay with HCC 2998 is 102%; with M14 it was -76.4%; with SK-MEL-5, 19%; in the assay on MDA-MB-435 it was -82.3%; in the assay with MDA-MB-468, -79.2%.

Regarding `O=C1c2ccccc2C(=O)c2c1cc(Sc1ccccc1Br)c1nsnc21`, the IC50 in the assay with DU-145 [1] was determined as 9.58 µM. Also, the growth at 10 µM with MOLT-4 was 29.7%; with T47D, -33%; in the assay on ACHN, 25.5%; in the assay with SNB-75, 47.2%; in the assay on DU-145 [3], 50.6%; with NCI-H522, 30.8%. Moreover, the growth at 10 µM is 29.7% in the assay with K562; 29.7% in the assay on CAKI-1; -15.3% in the assay with LOX IMVI; 11.5% in the assay on U-251; 96.5% in the assay on HT-29; 77.7% in assay [2]. The growth at 10 µM in the assay on PC-3 was 4.23%; in the assay with A498 it was 24.2%; with RXF 393, -8.53%; in the assay with IGROV-1, 27.9%; in the assay with HOP-92 it was 37.6%; in the assay on BT-549, 52.2%. The growth at 10 µM was 9.4% in the assay on RPMI-8226; 78.4% in the assay on HCC 2998; 59.5% with M14; -5.11% in the assay on SF-268; 46.3% with SK-MEL-5; -65.8% in the assay on OVCAR-3. Moreover, the growth at 10 µM in the assay on MDA-MB-435 was -73%; in the assay with MDA-MB-468 it was -79.9%; in assay [4] it was 54.2%.

In turn, `CCOc1cccc(Sc2cc3c(c4nsnc24)C(=O)c2ccccc2C3=O)c1` had a half-inhibitory concentration (IC50) in the assay with DU-145 [1] of more than 15 µM. The growth at 10 µM with T47D turned out to be 86.5%; in the assay with ACHN, 103%; in the assay on SNB-75, 77.2%; in the assay with NCI-H522, 98.2%; in the assay with CAKI-1 it was 84.2%; with LOX IMVI, 84.1%. The growth at 10 µM in the assay on U-251 came to 110%; in the assay with HT-29, 106%; in assay [2] it was 102%; with RXF 393, 118%; in the assay with IGROV-1 it was 94.7%; in the assay with BT-549, 104%. Moreover, the growth at 10 µM in the assay with HCC 2998 was found to be 105%; in the assay with M14, 104%; in the assay on SK-MEL-5 it was 107%; in the assay on MDA-MB-435, 106%; with MDA-MB-468, 108%.
